ChEMBL document CHEMBL4033651, “Exploration of flexible phenylpropylurea scaffold as novel cardiac myosin activators for the treatment of systolic heart failure” (Eur J Med Chem, 2017)

Assays:
[1] = organism: Bos taurus; assay: Activation of actin-stimulated bovine cardiac myosin S1 fragment ATPase activity in sarcomere at 10 uM after 10 mins by spectrophotometric analysis
In short: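 Bovine cardiac S1 myosin with actin thin filament complex at pCa 6.5, in 20 mM Tris HCl pH 7.5, 15 mM KCl, 6 mM MgCl2, 1 mM ATP. Compound at 10 μM, 10 min at room temperature. Stopped with Cytophos reagent; liberated phosphate read at 650 nm. % activity calculated relative to DMSO negative control, blank-corrected.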

[2] = system: Rattus norvegicus; assay: Positive inotropic activity in Sprague-Dawley rat heart assessed as left ventricle fractional shortening at 2 to 16 ug/kg/min for 3 mins by echocardiographic analysis; assay type: functional
In short: (§1)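 Seven-week-old male Sprague-Dawley rats under 1.5 % isoflurane via nosecone. Drug given through a right internal jugular vein central line. Left ventricular fractional shortening and ejection fraction measured by echocardiography with and without sample, expressed as % increase.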

[3] = system: Rattus norvegicus; assay: Positive inotropic activity in Sprague-Dawley rat heart assessed as ejection fraction at 2 to 16 ug/kg/min for 3 mins by echocardiographic analysis; assay type: functional; in short: as §1
[4] = organism: Oryctolagus cuniculus; assay: Activation of actin-stimulated rabbit psoas skeletal muscle myosin S1 fragment ATPase activity at 100 uM after 10 mins by spectrophotometric analysis
In short: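 Rabbit skeletal S1 myosin with actin thin filament complex at pCa 6.5, in 20 mM Tris HCl pH 7.5, 15 mM KCl, 6 mM MgCl2, 1 mM ATP. Compound at single 100 uM dose, 10 min at room temperature. Cytophos stop; phosphate read at 650 nm. % activity versus blank-corrected DMSO control.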

[5] = organism: Gallus gallus; assay: Activation of actin-stimulated chicken gizzard smooth muscle myosin S1 fragment ATPase activity at 100 uM after 10 mins by spectrophotometric analysis
In short: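 Chicken gizzard smooth muscle S1 myosin with actin plus tropomyosin at pCa 6.5, in 20 mM Tris HCl pH 7.5, 15 mM KCl, 6 mM MgCl2, 1 mM ATP. Compound at single 100 uM dose, 10 min at room temperature. Cytophos stop; phosphate read at 650 nm. % activity versus blank-corrected DMSO control.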

[6] = Solubility of the compound in water; assay type: physicochemical; settings: buffer
In short: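 Final solution concentration measured by HPLC against three standards of known concentration.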

[7] = system: Rattus norvegicus; assay: Positive inotropic activity in Sprague-Dawley rat heart assessed as fractional shortening at 4 ug/kg/min for 3 mins by echocardiographic analysis (reference value: 38.60 to 55.81%); assay type: functional; in short: as §1
[8] = system: Rattus norvegicus; assay: Positive inotropic activity in Sprague-Dawley rat heart assessed as heart rate at 4 ug/kg/min for 3 mins by echocardiographic analysis (reference value: 281 to 347 bpm); assay type: functional
[9] = system: Rattus norvegicus; assay: Positive inotropic activity in Sprague-Dawley rat heart assessed as heart rate at 8 ug/kg/min for 3 mins by echocardiographic analysis (reference value: 281 to 347 bpm); assay type: functional
[10] = system: Rattus norvegicus; assay: Positive inotropic activity in Sprague-Dawley rat heart assessed as heart rate at 16 ug/kg/min for 3 mins by echocardiographic analysis (reference value: 281 to 347 bpm); assay type: functional
[11] = system: Rattus norvegicus; assay: Positive inotropic activity in Sprague-Dawley rat heart assessed as left ventricular internal diameter end diastole at 4 ug/kg/min for 3 mins by echocardiographic analysis (reference value: 5.66 to 7.80 mm); assay type: functional
In short: (§2)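 Male Sprague-Dawley rats, seven weeks old, anaesthetised with 1.5 % isoflurane given by nosecone. Compound infused through the right internal jugular vein, used as a central venous line. Left ventricular dimensions measured by echocardiography.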

[12] = system: Rattus norvegicus; assay: Positive inotropic activity in Sprague-Dawley rat heart assessed as left ventricular internal diameter end diastole at 8 ug/kg/min for 3 mins by echocardiographic analysis (reference value: 5.66 to 7.80 mm); assay type: functional; in short: as §2
[13] = system: Rattus norvegicus; assay: Positive inotropic activity in Sprague-Dawley rat heart assessed as left ventricular internal diameter end diastole at 16 ug/kg/min for 3 mins by echocardiographic analysis (reference value: 5.66 to 7.80 mm); assay type: functional
[14] = system: Rattus norvegicus; assay: Positive inotropic activity in Sprague-Dawley rat heart assessed as left ventricular posterior wall thickness end systole at 4 ug/kg/min for 3 mins by echocardiographic analysis (reference value: 2.07 to 2.46 mm); assay type: functional; in short: as §2
[15] = system: Rattus norvegicus; assay: Positive inotropic activity in Sprague-Dawley rat heart assessed as left ventricular posterior wall thickness end systole at 8 ug/kg/min for 3 mins by echocardiographic analysis (reference value: 2.07 to 2.46 mm); assay type: functional; in short: as §2
[16] = system: Rattus norvegicus; assay: Positive inotropic activity in Sprague-Dawley rat heart assessed as left ventricular posterior wall thickness end systole at 16 ug/kg/min for 3 mins by echocardiographic analysis (reference value: 2.07 to 2.46 mm); assay type: functional; in short: as §2
[17] = system: Rattus norvegicus; assay: Positive inotropic activity in Sprague-Dawley rat heart assessed as left ventricular posterior wall thickness end diastole at 4 ug/kg/min for 3 mins by echocardiographic analysis (reference value: 0.88 to 1.54 mm); assay type: functional; in short: as §2
[18] = system: Rattus norvegicus; assay: Positive inotropic activity in Sprague-Dawley rat heart assessed as left ventricular posterior wall thickness end diastole at 8 ug/kg/min for 3 mins by echocardiographic analysis (reference value: 0.88 to 1.54 mm); assay type: functional; in short: as §2
[19] = system: Rattus norvegicus; assay: Positive inotropic activity in Sprague-Dawley rat heart assessed as left ventricular posterior wall thickness end diastole at 16 ug/kg/min for 3 mins by echocardiographic analysis (reference value: 0.88 to 1.54 mm); assay type: functional; in short: as §2
[20] = system: Rattus norvegicus; assay: Positive inotropic activity in Sprague-Dawley rat heart assessed as ejection fraction at 4 ug/kg/min for 3 mins by echocardiographic analysis (reference value: 67.16 to 85.81%); assay type: functional; in short: as §1
[21] = system: Rattus norvegicus; assay: Positive inotropic activity in Sprague-Dawley rat heart assessed as ejection fraction at 8 ug/kg/min for 3 mins by echocardiographic analysis (reference value: 67.16 to 85.81%); assay type: functional; in short: as §1
[22] = system: Rattus norvegicus; assay: Positive inotropic activity in Sprague-Dawley rat heart assessed as ejection fraction at 16 ug/kg/min for 3 mins by echocardiographic analysis (reference value: 67.16 to 85.81%); assay type: functional; in short: as §1
[23] = system: Rattus norvegicus; assay: Positive inotropic activity in Sprague-Dawley rat heart assessed as fractional shortening at 8 ug/kg/min for 3 mins by echocardiographic analysis (reference value: 38.60 to 55.81%); assay type: functional; in short: as §1
[24] = system: Rattus norvegicus; assay: Positive inotropic activity in Sprague-Dawley rat heart assessed as fractional shortening at 16 ug/kg/min for 3 mins by echocardiographic analysis (reference value: 38.60 to 55.81%); assay type: functional; in short: as §1
[25] = system: Rattus norvegicus; assay: Effect on hemodynamic parameters in Sprague-Dawley rat heart assessed as end-systolic pressure at 8 ug/kg/min (reference value: 87.48 to 97.85 mmHg); assay type: functional
[26] = system: Rattus norvegicus; assay: Effect on hemodynamic parameters in Sprague-Dawley rat heart assessed as end-diastolic pressure at 8 ug/kg/min (reference value: 7.68 to 9.83 mmHg); assay type: functional
[27] = system: Rattus norvegicus; assay: Effect on hemodynamic parameters in Sprague-Dawley rat heart assessed as dPdT max at 8 ug/kg/min (reference value: 4162 to 5214 mmHg/s); assay type: functional
[28] = system: Rattus norvegicus; assay: Effect on hemodynamic parameters in Sprague-Dawley rat heart assessed as dPdT min at 8 ug/kg/min (reference value: -5462 to -4611 mmHg/s); assay type: functional
[29] = system: Rattus norvegicus; assay: Effect on hemodynamic parameters in Sprague-Dawley rat heart assessed as heart rate at 8 ug/kg/min (reference value: 260 to 322 bpm); assay type: functional
[30] = system: Rattus norvegicus; assay: Effect on hemodynamic parameters in Sprague-Dawley rat heart assessed as end-systolic pressure at 4 ug/kg/min (reference value: 94.65 to 97.85 mmHg); assay type: functional
[31] = system: Rattus norvegicus; assay: Effect on hemodynamic parameters in Sprague-Dawley rat heart assessed as end-diastolic pressure at 4 ug/kg/min (reference value: 7.68 to 9.83 mmHg); assay type: functional
[32] = system: Rattus norvegicus; assay: Effect on hemodynamic parameters in Sprague-Dawley rat heart assessed as dPdT max at 4 ug/kg/min (reference value: 4985 to 5214 mmHg/s); assay type: functional
[33] = system: Rattus norvegicus; assay: Effect on hemodynamic parameters in Sprague-Dawley rat heart assessed as dPdT min at 4 ug/kg/min (reference value: -5462 to -4898 mmHg/s); assay type: functional
[34] = system: Rattus norvegicus; assay: Effect on hemodynamic parameters in Sprague-Dawley rat heart assessed as heart rate at 4 ug/kg/min (reference value: 260 to 322 bpm); assay type: functional
[35] = Stability of the compound after 3 months by TLC analysis; assay type: physicochemical; settings: 2191.5 h

`O=C(NCCCc1ccccc1)N1CCCC1c1ccccc1` (stereo unspecified) showed an Activity [1] of 32.4%.

`O=C(NCCCc1ccccc1)Nc1ccccc1` gave an Activity [1] of 46.2%.

For `O=C(NCCCC1CCCCC1)NCCC1CCCCC1`, the Activity [1] was 44.4%.

`CN(CCCc1ccccc1)C(=O)N(C)CCc1ccccc1` showed an Activity [1] of 72.4%, an Activity [2] of 5.74% and an Activity [3] of 3.41%.

Molecule `O=C(NCCCc1ccccc1)NCCc1ccco1` has an Activity [1] of 30.6%.

`O=C(NCCCc1ccccc1)NCc1ccco1` gave an Activity [1] of 36.7%.

`O=C(NCCCn1ccnc1)NCCc1ccccc1` showed an Activity [1] of 32.6%.

`O=C(CCCCc1ccccc1)NCCc1ccccc1` showed an Activity [1] of 39.1%.

With `O=C(NCCCc1ccccc1)NCCc1ccccc1` the Activity [1] was 51.1%, the Activity [2] was 18.9% and the Activity [3] was 12.15%. The Activity [4] was -2.1% and the Activity [5] was -4.7%.

For `O=C(NCCCc1ccccc1)NCc1cccs1`, the Activity [1] was 47.6%.

Work on `c1ccc(CCCCNCCCc2ccccc2)cc1` yielded an Activity [1] of 11.9%.

`O=C(NCCCc1ccccc1)N1CCCCC1c1ccccc1` (stereo unspecified) gave an Activity [1] of 73%, an Activity [2] of 13.32% and an Activity [3] of 9.26%.

In the case of `S=C(NCCCc1ccccc1)NCCc1ccccc1`, the Activity [1] is reported as 10.3%.

Molecule `O=C(NCCCN1CCOCC1)NCCc1ccccc1` has an Activity [1] of 32.9%.

For `O=C(NCCCc1ccccc1)NC1Cc2ccccc2C1`, the Activity [1] was 61.9% and the solubility [6] was “Insoluble”.

Molecule `O=C(NCCCc1ccccc1)NCCN1CCOCC1` has an Activity [1] of 44%, an Activity [2] of 24.79% and an Activity [3] of 15.65%. It also gave an Activity [4] of -5.3% and an Activity [5] of 3.1%.

Molecule `O=C(NCCCc1ccccc1)NCCCc1ccccc1` has an Activity [1] of 45.5%.

Work on `O=C(NCCCCc1ccccc1)NCCN1CCOCC1` yielded an Activity [1] of 42.7%.

For `O=C(NCCCc1ccccc1)NCCc1ccccn1`, the Activity [1] was 30%.

Molecule `O=C(NCCCc1ccccc1)NC1CCCCC1` has an Activity [1] of 20.3%.

In the case of `O=C(NCCCc1ccccc1)NCCC1CCCCC1`, the Activity [1] is reported as 61.4%.

`O=S(=O)(NCCCc1ccccc1)NCCc1ccccc1` showed an Activity [1] of 32.1%.

`O=C(NCCCC1CCCCC1)NCCc1ccccc1` showed an Activity [1] of 37.9%.

In the case of `O=C(NCCCc1ccccc1)NCC1CCCCC1`, the Activity [1] is reported as 60.2%.

Work on `CC(CCc1ccc(O)cc1)NCCc1ccc(O)c(O)c1` (stereo unspecified) [DOBUTAMINE] yielded an Activity [7] of 68.11%, an Activity [8] of 393 bpm and an Activity [9] of 416 bpm. It also gave an Activity [10] of 421 bpm, an Activity [11] of 6.98 mm and an Activity [12] of 6.93 mm. It also gave an Activity [13] of 6.68 mm, an Activity [14] of 2.93 mm and an Activity [15] of 3.08 mm. The Activity [16] was 3.59 mm, the Activity [17] was 1.06 mm and the Activity [18] was 1.36 mm. It also gave an Activity [19] of 1.16 mm, an Activity [20] of 93.42% and an Activity [21] of 96.79%. It also gave an Activity [22] of 98.65%, an Activity [23] of 75.91% and an Activity [24] of 82.57%. It also gave an Activity [25] of 103.12 mmHg, an Activity [26] of 7.68 mmHg and an Activity [27] of 9314 mmHg/s. It also gave an Activity [28] of -4368 mmHg/s, an Activity [29] of 309 bpm and an Activity [30] of 96.65 mmHg. It also gave an Activity [31] of 9.38 mmHg, an Activity [32] of 6073 mmHg/s and an Activity [33] of -4936 mmHg/s. It also gave an Activity [34] of 270 bpm.

`O=C(NCCc1ccccc1)N1CCN(c2ccccc2)CC1` showed an Activity [1] of 36.6%.

Molecule `O=C(NCCCc1ccccc1)N1CCCC(c2ccccc2)C1` (stereo unspecified) has an Activity [1] of 35.2%.

In the case of `O=C(NCCCc1ccccc1)NCc1ccc2[nH]ccc2c1`, the Activity [1] is reported as 37.2%.

In the case of `O=C(COCCc1ccccc1)COCc1ccccc1`, the Activity [1] is reported as 42.9% and the Stability [35] is reported as “Unstable”.

For `O=C(NCCc1ccccc1)N1CCC(c2ccccc2)CC1`, the Activity [1] was 46.6% and the solubility [6] was “Insoluble”.

`O=C(NCCCc1ccccc1)NCC1CCOCC1` showed an Activity [1] of 81.4%, an Activity [2] of 20.5% and an Activity [3] of 13.1%. It also gave an Activity [4] of 4.4% and an Activity [5] of 5.1%.

In the case of `c1ccc(CCCCCNCCc2ccccc2)cc1`, the Activity [1] is reported as 1.6%.

For `Cc1ccc2c(c1)C(=O)[C@]1(O)CCN(c3ccccc3)C1=N2`, the Activity [4] was -50.7% and the Activity [5] was -35.7%.

`O=C(NCCCc1ccccc1)NCCc1cccs1` gave an Activity [1] of 29.6%.
